Measurements: ChEMBL document CHEMBL3351723, “New derivatives of lupane triterpenoids disturb breast cancer mitochondria and induce cell death” (Bioorg Med Chem, 2014)
Active and inactive are the calls of the source. The calls are words filed in the database; no cut-off is given here.

Columns and labels:
[1] = system: Liver microsome; assay: Effect on mitochondrial transmembrane potential in Wistar Han rat liver mitochondria energized with succinate assessed as ADP depolarization at 0.067 ug/mg of protein (reference value: 25.3 +/- 2.1 mV); type: functional
[2] = system: Liver microsome; assay: Effect on mitochondrial transmembrane potential in Wistar Han rat liver mitochondria energized with succinate assessed as mitochondrial transmembrane electropotential at 0.06 ug/mg of protein (reference value: 204.2 +/- 5.6 mV); type: functional
[3] = system: Liver microsome; assay: Effect on mitochondrial transmembrane potential in Wistar Han rat liver mitochondria energized with succinate assessed as mitochondrial transmembrane electropotential at 0.667 ug/mg of protein (reference value: 204.2 +/- 5.6 mV); type: functional
[4] = system: Liver microsome; assay: Effect on mitochondrial transmembrane potential in Wistar Han rat liver mitochondria energized with succinate assessed as time duration of lag phase at 0.667 ug/mg of protein (reference value: 33.0 +/- 4.6 sec); type: functional
Summary of the method: (§1)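 Isolated male Wistar rat liver mitochondria (1.5 mg protein) in 125 mM sucrose, 65 mM KCl, 5 mM KH2PO4, 2.5 mM MgCl2, 5 mM HEPES pH 7.4, 30°C, with 3 μM TPP+. Compound added for 1 min, then 10 mM succinate plus 3 μM rotenone. State 3 started with ADP (83.3 nmol/mg protein). ΔΨ read with a TPP+-selective electrode and calculated by the Kamo equation without binding correction.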

[5] = system: Liver microsome; assay: Effect on mitochondrial transmembrane potential in Wistar Han rat liver mitochondria energized with succinate assessed as time duration of lag phase at 0.133 ug/mg of protein (reference value: 33.0 +/- 4.6 sec); type: functional; summary of the method: as §1
[6] = system: MDA-MB-231; assay: Cytotoxicity against human MDA-MB-231 cells at 0.125 to 2 ug/ml after 1 to 5 days by sulforhodamine B assay; type: functional, cell-based
Summary of the method: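 Sulforhodamine B growth assay in high-glucose DMEM with 10% FBS. Cancer cells seeded at 1×10^4 cells/ml; compound (0.125–2 μg/ml) added 24 h after seeding and left for 1, 3 or 5 days. Cells fixed, total mass stained. Expressed as % of untreated cells at the same time point. Mean ± SEM, five independent experiments.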

[7] = system: Liver microsome; assay: Effect on mitochondrial transmembrane potential in Wistar Han rat liver mitochondria energized with succinate assessed as ADP depolarization at 0.333 ug/mg of protein (reference value: 25.3 +/- 2.1 mV); type: functional
[8] = system: Liver microsome; assay: Effect on mitochondrial transmembrane potential in Wistar Han rat liver mitochondria energized with succinate assessed as mitochondrial transmembrane electropotential at 0.333 ug/mg of protein (reference value: 198.0 +/- 5.6 mV); type: functional
[9] = system: Liver mitochondria (Rattus norvegicus); assay: Effect on mitochondrial transmembrane potential in Wistar Han rat liver mitochondria energized with succinate assessed as time duration of lag phase at 0.667 ug/mg of protein (reference value: 40.5 +/- 4.5 sec)
[10] = system: Liver mitochondria (Rattus norvegicus); assay: Effect on mitochondrial transmembrane potential in Wistar Han rat liver mitochondria energized with succinate assessed as time duration of lag phase at 1.333 ug/mg of protein (reference value: 40.5 +/- 4.5 sec)
[11] = system: Liver microsome; assay: Effect on mitochondrial transmembrane potential in Wistar Han rat liver mitochondria energized with succinate assessed as time duration of lag phase at 0.067 ug/mg of protein (reference value: 40.5 +/- 4.5 sec); type: functional; summary of the method: as §1
[12] = system: Liver microsome; assay: Effect on mitochondrial transmembrane potential in Wistar Han rat liver mitochondria energized with succinate assessed as ADP depolarization at 1.333 ug/mg of protein (reference value: 23.9 +/- 3.3 mV); type: functional
[13] = system: Liver microsome; assay: Effect on mitochondrial transmembrane potential in Wistar Han rat liver mitochondria energized with succinate assessed as ADP depolarization at 0.333 ug/mg of protein (reference value: 23.9 +/- 3.3 mV); type: functional
[14] = system: Liver microsome; assay: Effect on mitochondrial transmembrane potential in Wistar Han rat liver mitochondria energized with succinate assessed as ADP depolarization at 0.133 ug/mg of protein (reference value: 23.9 +/- 3.3 mV); type: functional
[15] = system: Liver microsome; assay: Effect on mitochondrial transmembrane potential in Wistar Han rat liver mitochondria energized with succinate assessed as time duration of lag phase at 0.133 ug/mg of protein (reference value: 82.8 +/- 23.5 sec); type: functional; summary of the method: as §1
[16] = system: Liver microsome; assay: Effect on mitochondrial transmembrane potential in Wistar Han rat liver mitochondria energized with succinate assessed as ADP depolarization at 1.333 ug/mg of protein (reference value: 34.7 +/- 1.4 mV); type: functional
[17] = system: Liver microsome; assay: Effect on mitochondrial transmembrane potential in Wistar Han rat liver mitochondria energized with succinate assessed as mitochondrial transmembrane electropotential at 0.667 ug/mg of protein (reference value: 216.0 +/- 7.4 mV); type: functional; summary of the method: as §1
[18] = system: Liver microsome; assay: Effect on mitochondrial transmembrane potential in Wistar Han rat liver mitochondria energized with succinate assessed as ADP depolarization at 0.667 ug/mg of protein (reference value: 34.7 +/- 1.4 mV); type: functional
[19] = system: Liver microsome; assay: Effect on mitochondrial transmembrane potential in Wistar Han rat liver mitochondria energized with succinate assessed as ADP depolarization at 0.067 ug/mg of protein (reference value: 34.7 +/- 1.4 mV); type: functional
[20] = system: Liver microsome; assay: Effect on mitochondrial transmembrane potential in Wistar Han rat liver mitochondria energized with succinate assessed as time duration of lag phase at 0.133 ug/mg of protein Rvb = 46.7 +/- 3.9 sec); type: functional; summary of the method: as §1
[21] = system: Liver microsome; assay: Effect on mitochondrial transmembrane potential in Wistar Han rat liver mitochondria energized with succinate assessed as ADP depolarization at 0.333 ug/mg of protein (reference value: 34.6 +/- 1.9 mV); type: functional
[22] = system: Liver microsome; assay: Effect on mitochondrial transmembrane potential in Wistar Han rat liver mitochondria energized with succinate assessed as mitochondrial transmembrane electropotential at 0.667 ug/mg of protein (reference value: 220.6 +/- 2.5 mV); type: functional; summary of the method: as §1
[23] = system: Liver microsome; assay: Effect on mitochondrial transmembrane potential in Wistar Han rat liver mitochondria energized with succinate assessed as ADP depolarization at 0.067 ug/mg of protein (reference value: 34.6 +/- 1.9 mV); type: functional
[24] = system: Liver microsome; assay: Effect on mitochondrial transmembrane potential in Wistar Han rat liver mitochondria energized with succinate assessed as ADP depolarization at 0.667 ug/mg of protein (reference value: 34.6 +/- 1.9 mV); type: functional
[25] = system: Liver microsome; assay: Effect on mitochondrial transmembrane potential in Wistar Han rat liver mitochondria energized with succinate assessed as time duration of lag phase at 0.333 ug/mg of protein Rvb = 46.7 +/- 3.9 sec); type: functional; summary of the method: as §1
[26] = system: Liver microsome; assay: Effect on mitochondrial transmembrane potential in Wistar Han rat liver mitochondria energized with succinate assessed as time duration of lag phase at 1.333 ug/mg of protein Rvb = 46.7 +/- 3.9 sec); type: functional; summary of the method: as §1
[27] = system: Liver microsome; assay: Effect on mitochondrial transmembrane potential in Wistar Han rat liver mitochondria energized with succinate assessed as mitochondrial transmembrane electropotential at 0.06 ug/mg of protein (reference value: 220.6 +/- 2.5 mV); type: functional

C=C(C)[C@@H]1CC[C@]2(COC(=O)CC[n+]3ccc(N(C)C)cc3)CC[C@]3(C)[C@H](CC[C@@H]4[C@@]5(C)CC[C@H](OC(=O)CC[n+]6ccc(N(C)C)cc6)C(C)(C)[C@@H]5CC[C@]43C)[C@@H]12.[Cl-].[Cl-]
Activity [1]: 24.7 mV | Activity [2]: 206 mV | Activity [3]: 205 mV | TIME [4]: 0.00894 h | TIME [5]: 0.00867 h | inhibition [6]: Active | Activity [7]: 27.1 mV

C=C(C)[C@@H]1CC[C@]2(COC(=O)C(CC)[n+]3ccc(N(C)C)cc3)CC[C@]3(C)[C@H](CC[C@@H]4[C@@]5(C)CC[C@H](OC(=O)C(CC)[n+]6ccc(N(C)C)cc6)C(C)(C)[C@@H]5CC[C@]43C)[C@@H]12 (some centres not stated)
Activity [8]: 193 mV | TIME [9]: 0.0117 h | TIME [10]: 0.0136 h | TIME [11]: 0.0123 h | Activity [12]: 21.8 mV | Activity [13]: 23.2 mV | Activity [14]: 23.2 mV

C=C(C)[C@@H]1CC[C@]2(COC(=O)C[n+]3ccc(N(C)C)cc3)CC[C@]3(C)[C@H](CC[C@@H]4[C@@]5(C)CC[C@H](OC(=O)C[n+]6ccc(N(C)C)cc6)C(C)(C)[C@@H]5CC[C@]43C)[C@@H]12.[Cl-].[Cl-]
TIME [15]: 0.0233 h | Activity [16]: 25.2 mV | Activity [17]: 206 mV | Activity [18]: 28.6 mV | Activity [19]: 28.4 mV

C=C(C)[C@@H]1CC[C@]2(COC(=O)C[N+](C)(C)C(C)C)CC[C@]3(C)[C@H](CC[C@@H]4[C@@]5(C)CC[C@H](OC(=O)C[N+](C)(C)C(C)C)C(C)(C)[C@@H]5CC[C@]43C)[C@@H]12.[Cl-].[Cl-]
TIME [20]: 0.0137 h | Activity [21]: 28.8 mV | Activity [22]: 211 mV | Activity [23]: 31.5 mV | Activity [24]: 21.9 mV | TIME [25]: 0.0129 h | TIME [26]: 0.0144 h | Activity [27]: 217 mV
